According to ChEMBL document CHEMBL4130511, “Phenylpropenoids from Bupleurum fruticosum as Anti-Human Rhinovirus Species A Selective Capsid Binders” (J Nat Prod, 2017):
pEC50: −log10 of the molar value. Active and inactive are the calls of the source. The calls are words filed in the database; no cut-off is given here.

Tests used:
[1] = test system: rhinovirus B14; test: Antiviral activity against Human rhinovirus serotype 14 infected in human HeLa cells assessed as reduction in virus-induced cytopathic effect after 24 to 36 hrs by MTT assay; format: functional, organism-based; conditions: Rhinovirus B
In short: (§1)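 HeLa (Ohio) monolayers in DMEM with 1% nonessential amino acids and 10% fetal calf serum, infected at MOI 1, then given serial compound dilutions. Incubation 24−36 h at 33 °C, 3% CO2, until control CPE was almost total. Multicycle CPE reduction read by MTT. EC50 (50% CPE inhibition) taken from dose−response curves by linear regression. Pleconaril served as reference.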

[2] = Cytotoxicity against human HeLa cells assessed as decrease in cell viability after 72 hrs by MTT assay; format: cell-based
In short: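 HeLa monolayers exposed to a range of compound concentrations at 37 °C, 5% CO2. Morphology (rounding, shrinking, detachment) checked by light microscopy at 24, 48 and 72 h. Viability measured by MTT colorimetry. CC50 is the concentration that lowered control absorbance by 50%.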

[3] = test system: rhinovirus A39; test: Antiviral activity against Human rhinovirus serotype 39 infected in human HeLa cells assessed as reduction in virus-induced cytopathic effect after 24 to 36 hrs by MTT assay; format: functional, organism-based; conditions: Rhinovirus A; in short: as §1
[4] = Selectivity index, ratio of CC50 for human HeLa cells to EC50 for Human rhinovirus serotype 39 infected in human HeLa cells; format: toxicity, cell-based; conditions: read-out: Ratio CC50/EC50
In short: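 Selectivity index computed as CC50 (MTT, uninfected HeLa) divided by EC50 (MTT, HRV39 CPE reduction in HeLa at MOI 1, 24−36 h at 33 °C).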

[5] = biological target: T1, VP1 capsid protein (Human rhinovirus sp.) (UniProt Q7T664); test: Inhibition of Human rhinovirus serotype 39 capsid infected in human HeLa cells assessed as reduction in virus-induced cytopathic effect at 5 ug/ml treated 1 hr post viral infection measured after 24 to 36 hrs relative to control; format: cell-based; conditions: rhinovirus A39
T1 sequence (whole entry): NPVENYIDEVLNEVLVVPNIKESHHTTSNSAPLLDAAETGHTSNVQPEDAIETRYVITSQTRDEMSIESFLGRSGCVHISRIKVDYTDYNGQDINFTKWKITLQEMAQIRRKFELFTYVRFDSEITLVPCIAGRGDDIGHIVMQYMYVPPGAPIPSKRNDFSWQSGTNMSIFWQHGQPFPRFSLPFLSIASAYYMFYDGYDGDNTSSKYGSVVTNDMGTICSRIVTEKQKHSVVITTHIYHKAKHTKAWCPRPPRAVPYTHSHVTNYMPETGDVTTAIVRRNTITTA
In short: (§2)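 HeLa (Ohio strain) monolayers in 24-well plates (DMEM, 10% fetal calf serum) infected with ATCC HRV39 (working stock prepared as cell lysate). Compound at 5 μg/mL added before (−1 h), at (0 h) or after infection. Cells incubated in CO2 atmosphere for 24–36 h, then washed twice with HBSS. Virus yield inhibition (%) determined by virus-cell-based CPE reduction assay in HeLa cells. Pirodavir (5 μg/mL) served as positive control.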

[6] = biological target: T1, VP1 capsid protein (Human rhinovirus sp.); test: Inhibition of Human rhinovirus serotype 39 capsid infected in human HeLa cells assessed as reduction in virus-induced cytopathic effect at 5 ug/ml treated with virus inoculum measured after 24 to 36 hrs relative to control; format: cell-based; conditions: rhinovirus A39; in short: as §2
[7] = biological target: T1, VP1 capsid protein (Human rhinovirus sp.); test: Inhibition of Human rhinovirus serotype 39 capsid infected in human HeLa cells assessed as reduction in virus-induced cytopathic effect at 5 ug/ml treated 3 hrs post viral infection measured after 24 to 36 hrs relative to control; format: cell-based; conditions: rhinovirus A39; in short: as §2
[8] = biological target: T1, VP1 capsid protein (Human rhinovirus sp.); test: Inhibition of Human rhinovirus serotype 39 capsid infected in human HeLa cells assessed as reduction in virus-induced cytopathic effect at 5 ug/ml treated 2 hrs post viral infection measured after 24 to 36 hrs relative to control; format: cell-based; conditions: rhinovirus A39; in short: as §2
[9] = biological target: T1, VP1 capsid protein (Human rhinovirus sp.); test: Inhibition of Human rhinovirus serotype 39 capsid infected in human HeLa cells assessed as reduction in virus-induced cytopathic effect at 5 ug/ml treated 1 hr prior to viral infection measured 24 to 36 hrs post viral infection relative to control; format: cell-based; conditions: rhinovirus A39; in short: as §2

Row | Compound | pEC50 [1] | CC50 at 72 h [2] [µM] | pEC50 [3] | selectivity ratio [4] | inhibition [5] [%] | inhibition [6] | inhibition [7] [%] | inhibition [8] [%] | inhibition [9] [%]
1 | C/C=C(/C)C(=O)OC/C(=C/C)C(=O)OC/C=C/c1ccc(OC)cc1 | < 4.44 | 36.3 | < 4.44 | – | – | – | – | – | –
2 | C/C=C(/C)C(=O)OC/C=C/c1ccc(OC)c(OC)c1 | < 3.34 | 453 | < 3.34 | – | – | – | – | – | –
3 | COc1ccc(/C=C/CO)cc1OC | < 3.80 | 160 | < 3.80 | – | – | – | – | – | –
4 | CC(C)CC(=O)OC/C=C/c1ccccc1 | < 3.85 | 142 | < 3.85 | – | – | – | – | – | –
5 | C=C[C@H](O)C#CC#CC/C=C\CCCCCCCCO | < 4.84 | 14.6 | 5.74 | 8.1 | – | – | – | – | –
6 | Cc1cc(CCCOc2c(C)cc(-c3noc(C(F)(F)F)n3)cc2C)on1 [PLECONARIL] | 6.52 | 131 | 7.00 | – | – | – | – | – | –
7 | C/C=C(/C)C(=O)OC/C(=C/C)C(=O)OC/C=C/c1ccc(OC)c(OC)c1 | < 4.69 | 20.3 | 5.62 | 8.4 | 78 | 90% | 50 | 65 | 100
8 | CCOC(=O)c1ccc(OCCC2CCN(c3ccc(C)nn3)CC2)cc1 | – | – | – | – | – | Active | – | – | –
9 | CC(C)[C@@H]1CCC(C=O)=C[C@H]1O | < 4.32 | 47.6 | < 4.32 | – | – | – | – | – | –
10 | C=CC(O)C#CC#C/C=C/C(O)CCCCCCCCO (configuration not stated) | < 3.97 | 107 | < 3.97 | – | – | – | – | – | –
11 | COc1ccc(/C=C/CO)cc1 | < 3.72 | 189 | < 3.72 | – | – | – | – | – | –
12 | C/C=C(/C)C(=O)OC/C=C/c1ccc(OC)cc1 | < 3.61 | 248 | 4.51 | 8 | – | – | – | – | –
